{
  "source": "ChEMBL document CHEMBL4837214",
  "about": "“Design, synthesis, and biological evaluation of novel tetrahydroprotoberberine derivatives to reduce SREBPs expression for the treatment of hyperlipidemia” (Eur J Med Chem, 2021)",
  "note": "Active and inactive are the calls of the source. The rule behind the calls is not given here.",
  "data": [
    {"test_system": "HepG2", "test": "Cytotoxicity against human HepG2 cells assessed as reduction in cell viability at 10 uM after 24 hrs by CCK8 assay", "assay_type": "functional", "units": {"Activity": "%"}, "values": [
      {"smiles": "COc1ccc2c(c1OS(=O)(=O)c1c(C)cc(C)cc1C)CN1CCc3cc4c(cc3C1C2)OCO4", "note": "(centres undefined)", "Activity": 80.7},
      {"smiles": "CCCS(=O)(=O)Oc1c(OC)ccc2c1CN1CCc3cc(OC)c(OC)cc3C1C2", "note": "(centres undefined)", "Activity": 80.2},
      {"smiles": "COc1ccc2c(c1OC(=O)c1cccc(C)c1)CN1CCc3cc4c(cc3C1C2)OCO4", "note": "(centres undefined)", "Activity": 90.1},
      {"smiles": "COc1ccc2c(c1OS(=O)(=O)c1ccccc1[N+](=O)[O-])CN1CCc3cc4c(cc3C1C2)OCO4", "note": "(centres undefined)", "Activity": 88.8},
      {"smiles": "COc1cc2c(cc1OC)C1Cc3ccc(OC)c(OS(=O)(=O)c4c(C(C)C)cc(C(C)C)cc4C(C)C)c3CN1CC2", "note": "(centres undefined)", "Activity": 91.1},
      {"smiles": "COc1cc2c(cc1OC)C1Cc3ccc(OC)c(OS(=O)(=O)c4cccs4)c3CN1CC2", "note": "(centres undefined)", "Activity": 89.2},
      {"smiles": "COc1ccc2c(c1OC(=O)c1ccco1)CN1CCc3cc4c(cc3C1C2)OCO4", "note": "(centres undefined)", "Activity": 83.9},
      {"smiles": "CCCCOc1c(OC)ccc2c1CN1CCc3cc4c(cc3C1C2)OCO4", "note": "(centres undefined)", "Activity": 98.1},
      {"smiles": "COc1cc2c(cc1OC)C1Cc3ccc(OC)c(OS(=O)(=O)c4ccc(F)cc4)c3CN1CC2", "note": "(centres undefined)", "Activity": 93.4},
      {"smiles": "COc1ccc2c(c1OS(=O)(=O)c1cccs1)CN1CCc3cc4c(cc3C1C2)OCO4", "note": "(centres undefined)", "Activity": 93.4},
      {"smiles": "COc1cc2c(cc1OC)C1Cc3ccc(OC)c(OC(=O)c4cccc(C)c4)c3CN1CC2", "note": "(centres undefined)", "Activity": 84.3},
      {"smiles": "COc1cc2c(cc1OC)C1Cc3ccc(OC)c(OS(=O)(=O)c4c(C)cc(C)cc4C)c3CN1CC2", "note": "(centres undefined)", "Activity": 73.3},
      {"smiles": "COc1cc2c(cc1OC)C1Cc3ccc(OC)c(OC(=O)C4CCCCC4)c3CN1CC2", "note": "(centres undefined)", "Activity": 85.5},
      {"smiles": "COc1cc2c(cc1OC)C1Cc3ccc(OC)c(OS(=O)(=O)c4cc(C)ccc4C)c3CN1CC2", "note": "(centres undefined)", "Activity": 81.4},
      {"smiles": "COc1ccc2c(c1OC(=O)C(C)(C)CCl)CN1CCc3cc4c(cc3C1C2)OCO4", "note": "(centres undefined)", "Activity": 99.6},
      {"smiles": "COc1cc2c(cc1OC)C1Cc3ccc(OC)c(OC(=O)c4ccc(CCl)cc4)c3CN1CC2", "note": "(centres undefined)", "Activity": 88.3},
      {"smiles": "C/C=C/C(=O)Oc1c(OC)ccc2c1CN1CCc3cc(OC)c(OC)cc3C1C2", "note": "(centres undefined)", "Activity": 81.7},
      {"smiles": "CCCOc1c(OC)ccc2c1CN1CCc3cc4c(cc3C1C2)OCO4", "note": "(centres undefined)", "Activity": 101.5},
      {"smiles": "COc1ccc2c(c1OC(=O)C13CC4CC(CC(C4)C1)C3)CN1CCc3cc4c(cc3C1C2)OCO4", "note": "(centres undefined)", "Activity": 80.2},
      {"smiles": "CCOc1c(OC)ccc2c1CN1CCc3cc4c(cc3C1C2)OCO4", "note": "(centres undefined)", "Activity": 87.7},
      {"smiles": "COc1cc2c(cc1OC)C1Cc3ccc(OC)c(OS(=O)(=O)c4ccc(Br)cc4)c3CN1CC2", "note": "(centres undefined)", "Activity": 86.5},
      {"smiles": "COc1ccc2c(c1OS(=O)(=O)c1cc(C)ccc1C)CN1CCc3cc4c(cc3C1C2)OCO4", "note": "(centres undefined)", "Activity": 84.5},
      {"smiles": "COc1ccc2c(c1OC(=O)c1ccc(CCl)cc1)CN1CCc3cc4c(cc3C1C2)OCO4", "note": "(centres undefined)", "Activity": 97.8},
      {"smiles": "C/C=C/C(=O)Oc1c(OC)ccc2c1CN1CCc3cc4c(cc3C1C2)OCO4", "note": "(centres undefined)", "Activity": 84.3},
      {"smiles": "COc1cc2c(cc1OC)C1Cc3ccc(OC)c(OC(=O)C45CC6CC(CC(C6)C4)C5)c3CN1CC2", "note": "(centres undefined)", "Activity": 99.3},
      {"smiles": "COc1cc2c(cc1OC)C1Cc3ccc(OC)c(OS(=O)(=O)c4ccc(Cl)c([N+](=O)[O-])c4)c3CN1CC2", "note": "(centres undefined)", "Activity": 94.7},
      {"smiles": "COc1cc2c(cc1OC)C1Cc3ccc(OC)c(OC(=O)c4ccc(F)cc4)c3CN1CC2", "note": "(centres undefined)", "Activity": 95.1},
      {"smiles": "CCOc1ccccc1C(=O)Oc1c(OC)ccc2c1CN1CCc3cc4c(cc3C1C2)OCO4", "note": "(centres undefined)", "Activity": 96},
      {"smiles": "COc1cc2c(cc1OC)C1Cc3ccc(OC)c(OC(=O)C4CC4)c3CN1CC2", "note": "(centres undefined)", "Activity": 91.2},
      {"smiles": "CCS(=O)(=O)Oc1c(OC)ccc2c1CN1CCc3cc(OC)c(OC)cc3C1C2", "note": "(centres undefined)", "Activity": 87.7},
      {"smiles": "COc1ccc2c(c1OC(=O)C1CC1)CN1CCc3cc4c(cc3C1C2)OCO4", "note": "(centres undefined)", "Activity": 90.7},
      {"smiles": "CCOc1ccccc1C(=O)Oc1c(OC)ccc2c1CN1CCc3cc(OC)c(OC)cc3C1C2", "note": "(centres undefined)", "Activity": 84.6},
      {"smiles": "COc1ccc2c(c1OC(=O)c1ccc(F)cc1)CN1CCc3cc4c(cc3C1C2)OCO4", "note": "(centres undefined)", "Activity": 85.6},
      {"smiles": "COc1ccc2c(c1OS(=O)(=O)c1c(C(C)C)cc(C(C)C)cc1C(C)C)CN1CCc3cc4c(cc3C1C2)OCO4", "note": "(centres undefined)", "Activity": 92.8},
      {"smiles": "COc1cc2c(cc1OC)C1Cc3ccc(OC)c(OC(=O)c4ccco4)c3CN1CC2", "note": "(centres undefined)", "Activity": 80.9},
      {"smiles": "COc1cc2c(cc1OC)C1Cc3ccc(OC)c(OC(=O)c4cccc(Br)c4)c3CN1CC2", "note": "(centres undefined)", "Activity": 80.2},
      {"smiles": "CCCC(CCC)C(=O)Oc1c(OC)ccc2c1CN1CCc3cc(OC)c(OC)cc3C1C2", "note": "(centres undefined)", "Activity": 97.9},
      {"smiles": "COc1ccc2c(c1OS(=O)(=O)c1ccc(Cl)c([N+](=O)[O-])c1)CN1CCc3cc4c(cc3C1C2)OCO4", "note": "(centres undefined)", "Activity": 93.4},
      {"smiles": "COc1ccc2c(c1OC(=O)C1CCCCC1)CN1CCc3cc4c(cc3C1C2)OCO4", "note": "(centres undefined)", "Activity": 90.7},
      {"smiles": "COc1cc2c(cc1OC)C1Cc3ccc(OC)c(OS(=O)(=O)c4ccccc4[N+](=O)[O-])c3CN1CC2", "note": "(centres undefined)", "Activity": 84.8},
      {"smiles": "COc1ccc2c(c1OC(=O)c1cccc(Br)c1)CN1CCc3cc4c(cc3C1C2)OCO4", "note": "(centres undefined)", "Activity": 85},
      {"smiles": "COc1ccc2c(c1OS(=O)(=O)c1ccc(F)cc1)CN1CCc3cc4c(cc3C1C2)OCO4", "note": "(centres undefined)", "Activity": 86.8},
      {"smiles": "COc1ccc2c(c1OCc1cc(F)ccc1F)CN1CCc3cc4c(cc3C1C2)OCO4", "note": "(centres undefined)", "Activity": 87.7},
      {"smiles": "C=C(C)C(=O)Oc1c(OC)ccc2c1CN1CCc3cc(OC)c(OC)cc3C1C2", "note": "(centres undefined)", "Activity": 95.4},
      {"smiles": "COc1cc2c(cc1OC)C1Cc3ccc(OC)c(OC(=O)C(C)(C)CCl)c3CN1CC2", "note": "(centres undefined)", "Activity": 91.2}
    ]},
    {"test_system": "HepG2", "test": "Down regulation of intracellular TC level in human HepG2 cells at 10 uM measured after 24 hrs", "assay_type": "functional, cell-based", "outline": "(§1)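 HepG2 cells grown in six-well plates and exposed 24 h to compound at […]. Cells collected in PBS and sonicated (5 s on, 10 s off, 60 s total). Total cholesterol or triglyceride measured with a colorimetric determination kit.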", "values": [
      {"smiles": "COc1cc2c(cc1OC)C1Cc3ccc(OC)c(OS(=O)(=O)c4c(C(C)C)cc(C(C)C)cc4C(C)C)c3CN1CC2", "note": "(centres undefined)", "Activity": "Active"},
      {"smiles": "COc1ccc2c(c1OCc1ccc([N+](=O)[O-])cc1)CN1CCc3cc4c(cc3C1C2)OCO4", "note": "(centres undefined)", "Activity": "Active"},
      {"smiles": "CCCOc1c(OC)ccc2c1CN1CCc3cc4c(cc3C1C2)OCO4", "note": "(centres undefined)", "Activity": "Active"},
      {"smiles": "COc1cc2c(cc1OC)C1Cc3ccc(OC)c(OC(=O)C4CC4)c3CN1CC2", "note": "(centres undefined)", "Activity": "Active"}
    ]},
    {"test_system": "HepG2", "test": "Down regulation of intracellular TG level in human HepG2 cells at 10 uM measured after 24 hrs", "assay_type": "functional, cell-based", "outline": "as §1", "values": [
      {"smiles": "COc1cc2c(cc1OC)C1Cc3ccc(OC)c(OS(=O)(=O)c4c(C(C)C)cc(C(C)C)cc4C(C)C)c3CN1CC2", "note": "(centres undefined)", "Activity": "Active"},
      {"smiles": "CCCCOc1c(OC)ccc2c1CN1CCc3cc4c(cc3C1C2)OCO4", "note": "(centres undefined)", "Activity": "Active"},
      {"smiles": "COc1ccc2c(c1OCc1ccc([N+](=O)[O-])cc1)CN1CCc3cc4c(cc3C1C2)OCO4", "note": "(centres undefined)", "Activity": "Active"},
      {"smiles": "CCCOc1c(OC)ccc2c1CN1CCc3cc4c(cc3C1C2)OCO4", "note": "(centres undefined)", "Activity": "Active"},
      {"smiles": "COc1cc2c(cc1OC)C1Cc3ccc(OC)c(OC(=O)C4CC4)c3CN1CC2", "note": "(centres undefined)", "Activity": "Active"}
    ]}
  ]
}
